Measurements: ChEMBL document CHEMBL4321796, “Proteolysis Targeting Chimeras for the Selective Degradation of Mcl-1/Bcl-2 Derived from Nonselective Target Binding Ligands” (J Med Chem, 2019)
Activity calls are given as the source filed them. The calls are words filed in the database; no cut-off is given here.

Experiments:
[1] = system: NCI-H23; assay: Cytotoxicity against human H23 cells incubated for 24 hrs by CCK8 assay; format: functional, cell-based
Method in brief: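 H23 cells seeded at 4 × 10^4 per mL in RPMI with 10% FBS, L-glutamine and pen/strep. Treated 24 h at various concentrations or with DMSO vehicle (0.05%). Viability read by CCK8 and normalized against cell-free background and untreated cultures; mean ± s.e.m., n=3.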

[2] = molecular target: T1, Protein cereblon/Apoptosis regulator Bcl-2 (Homo sapiens, UniProt P10415+Q96SW2); assay: Induction of CRBN-mediated Bcl-2 degradation in human HeLa cells assessed as relative abundance at 10 uM after 12 hrs by Western blot analysis (reference value: 1); format: cell-based
T1 sequence (P10415 whole entry, looked up): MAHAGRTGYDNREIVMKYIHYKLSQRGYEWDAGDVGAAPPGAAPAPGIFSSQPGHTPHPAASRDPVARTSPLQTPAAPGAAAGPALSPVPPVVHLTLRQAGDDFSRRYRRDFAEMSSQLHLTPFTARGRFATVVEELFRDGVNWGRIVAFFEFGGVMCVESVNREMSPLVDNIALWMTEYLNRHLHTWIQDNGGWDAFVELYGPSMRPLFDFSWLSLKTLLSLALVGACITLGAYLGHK
T1 sequence (Q96SW2 whole entry, looked up): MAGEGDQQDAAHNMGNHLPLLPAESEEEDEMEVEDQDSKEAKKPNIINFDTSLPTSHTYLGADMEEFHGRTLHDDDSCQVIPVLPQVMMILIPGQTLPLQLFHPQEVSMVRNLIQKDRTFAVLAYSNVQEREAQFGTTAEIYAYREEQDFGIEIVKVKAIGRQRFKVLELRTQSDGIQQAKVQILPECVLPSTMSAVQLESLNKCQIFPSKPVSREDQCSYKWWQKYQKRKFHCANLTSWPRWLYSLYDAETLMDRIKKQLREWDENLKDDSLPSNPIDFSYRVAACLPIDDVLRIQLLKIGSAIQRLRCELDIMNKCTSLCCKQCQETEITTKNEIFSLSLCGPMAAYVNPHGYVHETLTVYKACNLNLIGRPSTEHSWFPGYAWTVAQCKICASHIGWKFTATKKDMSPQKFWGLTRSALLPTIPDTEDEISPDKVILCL

[3] = molecular target: T2, Protein cereblon/Induced myeloid leukemia cell differentiation protein Mcl-1 (Homo sapiens, UniProt Q07820+Q96SW2); assay: Induction of CRBN-mediated Mcl-1 degradation in human HeLa cells assessed as relative abundance at 10 uM after 12 hrs by Western blot analysis (reference value: 1); format: cell-based
T2 sequence (Q07820 whole entry, looked up, the tested form may be a part): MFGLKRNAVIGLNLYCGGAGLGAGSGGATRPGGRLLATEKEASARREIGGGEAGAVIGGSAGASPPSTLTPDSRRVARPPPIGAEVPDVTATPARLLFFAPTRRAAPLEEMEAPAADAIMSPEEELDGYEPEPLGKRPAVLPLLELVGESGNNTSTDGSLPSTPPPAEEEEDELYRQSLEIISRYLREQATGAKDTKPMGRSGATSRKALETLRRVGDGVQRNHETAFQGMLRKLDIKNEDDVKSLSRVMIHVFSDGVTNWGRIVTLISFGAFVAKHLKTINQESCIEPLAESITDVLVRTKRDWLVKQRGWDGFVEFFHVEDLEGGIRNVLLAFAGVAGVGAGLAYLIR
T2 sequence (Q96SW2 whole entry, looked up, the tested form may be a part): as the sequence (Q96SW2 whole entry, looked up) above

[4] = molecular target: Apoptosis regulator Bcl-2 (Homo sapiens, UniProt P10415); assay: Inhibition of biotinylated Bim peptide (81 to 106 residues) binding to His-tagged human Bcl-2 expressed in Escherichia coli BL21 (DE3) cells preincubated for 1 hr followed by biotinylated Bim peptide addition measured after 2 hrs by ELISA
Apoptosis regulator Bcl-2, sequence (P10415 whole entry, the tested form may be a part): as the sequence (P10415 whole entry, looked up) above
Method in brief: (§1)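 Inhibitor serially diluted (100–0.1 µM) from 10 mM DMSO stock, preincubated 1 h with 200 nM His-tagged protein in PBS (final DMSO 4%), then added 2 h to streptavidin plates holding biotin-Bim (plated at 0.09 mg/mL). Incubations at 4 °C. Detection with HRP anti-His, TMB 30 min, H2SO4 stop, A450. IC50 averaged from three independent experiments, with SD.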

[5] = molecular target: T1, Protein cereblon/Apoptosis regulator Bcl-2; assay: Induction of CRBN-mediated Bcl-2 degradation in human HeLa cells at 10 uM after 12 hrs by Western blot analysis relative to control; format: cell-based
[6] = molecular target: T2, Protein cereblon/Induced myeloid leukemia cell differentiation protein Mcl-1; assay: Induction of CRBN-mediated Mcl-1 degradation in human HeLa cells assessed as Mcl-1 level at 10 uM after 12 hrs by Western blot analysis; format: cell-based
[7] = molecular target: Induced myeloid leukemia cell differentiation protein Mcl-1 (Homo sapiens, UniProt Q07820); assay: Inhibition of biotinylated Bim peptide (81 to 106 residues) binding to His-tagged human Mcl-1 expressed in Escherichia coli BL21 (DE3) cells preincubated for 1 hr followed by biotinylated Bim peptide addition measured after 2 hrs by ELISA; method in brief: as §1
Induced myeloid leukemia cell differentiation protein Mcl-1, sequence (Q07820 whole entry, the tested form may be a part): as the sequence (Q07820 whole entry, looked up, the tested form may be a part) above

[8] = molecular target: T1, Protein cereblon/Apoptosis regulator Bcl-2; assay: Induction of CRBN-mediated Bcl-2 degradation in human HeLa cells assessed as reduction in Bcl-2 level at 10 uM after 12 hrs by Western blot analysis; format: cell-based
[9] = molecular target: T2, Protein cereblon/Induced myeloid leukemia cell differentiation protein Mcl-1; assay: Induction of CRBN-mediated Mcl-1 degradation in human HeLa cells at 10 uM after 12 hrs by Western blot analysis relative to control; format: cell-based
[10] = molecular target: T2, Protein cereblon/Induced myeloid leukemia cell differentiation protein Mcl-1; assay: Induction of CRBN-mediated Mcl-1 degradation in human HeLa cells assessed as relative abundance at 1 uM after 12 hrs by Western blot analysis (reference value: 1); format: cell-based
[11] = molecular target: T1, Protein cereblon/Apoptosis regulator Bcl-2; assay: Induction of CRBN-mediated Bcl-2 degradation in human HeLa cells assessed as relative abundance at 1 uM after 12 hrs by Western blot analysis (reference value: 1); format: cell-based
[12] = molecular target: T2, Protein cereblon/Induced myeloid leukemia cell differentiation protein Mcl-1; assay: Induction of CRBN-mediated Mcl-1 degradation in human HeLa cells assessed as formation of ubiquitin adducts of Mcl-1 at 1 to 10 uM after 12 hrs by Western blot analysis; format: cell-based
[13] = molecular target: T1, Protein cereblon/Apoptosis regulator Bcl-2; assay: Protac activity at CRBN/Bcl-2 in human HeLa cell lysates assessed as ternary complex formation by Western blot analysis based pull-down assay; format: subcellular; settings: Lysate
Method in brief: (§2)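 HeLa lysate (25×10^6 cells, 1% Triton X-100 IP buffer), 1 mg total protein, incubated overnight with 1 µg CRBN antibody across a compound concentration gradient. Capture on protein A+G agarose, three Triton washes, boiled in loading buffer. Mcl-1, Bcl-2 and CRBN detected by immunoblotting. n=3 independent samples.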

[14] = molecular target: T2, Protein cereblon/Induced myeloid leukemia cell differentiation protein Mcl-1; assay: Protac activity at CRBN/Mcl-1 in human HeLa cell lysates assessed as ternary complex formation by Western blot analysis based pull-down assay; format: subcellular; settings: Lysate; method in brief: as §2

| SMILES | fold change (FC) [2] | fold change (FC) [3] | IC50 [4] [µM] | Activity [5] | Activity [6] | IC50 [7] [µM] | Activity [8] | Activity [9] | fold change (FC) [10] | fold change (FC) [11] | Activity [12] | Activity [13] | Activity [14] | Activity [1] |
| --- | --- | --- | --- | --- | --- | --- | --- | --- | --- | --- | --- | --- | --- | --- |
| Cc1nn(C)c(COc2ccc(N3CCN(S(=O)(=O)N(C)C)CC3)cc2)c1-c1cccc2c(CCCOc3cccc4ccccc34)c(C(=O)O)n(CCN3CCOCC3)c12 |  |  |  |  |  |  |  |  |  |  |  |  |  | Active |
| N#CC1=C(C#N)c2ccc(Sc3ccc(Br)cc3)c3cccc(c23)C1=O | 1 | 1 | 2.31 | inactive | inactive | 2.03 | inactive | inactive |  |  |  |  |  |  |
| O=C(CCCCC(=O)NCCN1C(=O)c2cccc3c(Sc4ccc(Br)cc4)ccc(c23)C1=O)NCCNc1cccc2c1C(=O)N(C1CCC(=O)NC1=O)C2=O (stereo not given) | 1 | 1 | 15.2 |  |  | 7.89 |  |  | 1 | 1 |  |  |  |  |
| O=C(CCCCCNc1cccc2c1C(=O)N(C1CCC(=O)NC1=O)C2=O)NCCCCCCNC(=O)CCCCC(=O)NCCN1C(=O)c2cccc3c(Sc4ccc(Br)cc4)ccc(c23)C1=O (stereo not given) | 0.9 | 0.9 | 13.5 |  |  | 15.1 |  |  | 1 | 1 |  |  |  |  |
| O=C(CCCCC(=O)NCCN1C(=O)c2cccc3c(Sc4ccc(Br)cc4)ccc(c23)C1=O)NCCCCNc1cccc2c1C(=O)N(C1CCC(=O)NC1=O)C2=O (stereo not given) | 1 | 0.9 | 10 |  |  | 1.51 |  |  | 1 | 1 |  |  |  |  |
| CC(C)(C)c1ccc(C(=O)NCCN2C(=O)c3cccc4c(Sc5ccc(Br)cc5)ccc(c34)C2=O)cc1 | 1 | 1 | 3.18 | inactive | inactive | 4.45 | inactive | inactive |  |  |  |  |  | Active |
| O=C(CCCCC(=O)NCCN1C(=O)c2cccc3c(Sc4ccc(Br)cc4)ccc(c23)C1=O)NCCCCCCCCNc1cccc2c1C(=O)N(C1CCC(=O)NC1=O)C2=O (stereo not given) | 0.9 | 1 | 7.66 |  |  | 5.4 |  |  | 1 | 0.9 |  |  |  |  |
| COC(=O)CCNC1=C(C#N)C(=O)c2cccc3c(Sc4ccc(Br)cc4)ccc1c23 |  |  | 4.52 |  |  | 3.46 |  |  |  |  |  |  |  |  |
| COC(=O)CCCCC(=O)NCCN1C(=O)c2cccc3c(Sc4ccc(Br)cc4)ccc(c23)C1=O |  |  | 4.78 |  |  | 5.95 |  |  |  |  |  |  |  |  |

Second part, led by results:

| fold change (FC) [2] | fold change (FC) [3] | IC50 [4] [µM] | Activity [5] | Activity [6] | IC50 [7] [µM] | Activity [8] | Activity [9] | fold change (FC) [10] | fold change (FC) [11] | Activity [12] | Activity [13] | Activity [14] | SMILES | Activity [1] |
| --- | --- | --- | --- | --- | --- | --- | --- | --- | --- | --- | --- | --- | --- | --- |
| 1 | 1.5 | 11.6 | < 20% |  | 16 |  | < 20% | 1.2 | 1.1 | inactive |  |  | N#CC1=C(NCCC(=O)NCCCCCC(=O)NCCCCCCNc2cccc3c2C(=O)N(C2CCC(=O)NC2=O)C3=O)c2ccc(Sc3ccc(Br)cc3)c3cccc(c23)C1=O (stereo not given) |  |
| 1 | 0.8 | 9.71 | < 20% |  | 9.95 |  | < 20% | 0.9 | 1 |  |  |  | N#CC1=C(NCCC(=O)NCCCCNc2cccc3c2C(=O)N(C2CCC(=O)NC2=O)C3=O)c2ccc(Sc3ccc(Br)cc3)c3cccc(c23)C1=O (stereo not given) |  |
| 1 | 1 | 10.5 | < 20% |  | 10.6 |  | < 20% | 1 | 1 |  |  |  | N#CC1=C(NCCC(=O)NCCNc2cccc3c2C(=O)N(C2CCC(=O)NC2=O)C3=O)c2ccc(Sc3ccc(Br)cc3)c3cccc(c23)C1=O (stereo not given) |  |
| 1 | 2.2 | 2.24 | < 20% |  | 2.29 |  | < 20% | 1.8 | 1 | inactive |  |  | N#CC1=C(NCCC(=O)NCCOCCOCCNc2cccc3c2C(=O)N(C2CCC(=O)NC2=O)C3=O)c2ccc(Sc3ccc(Br)cc3)c3cccc(c23)C1=O (stereo not given) |  |
| 1.1 | 0.8 | 1.94 | < 20% |  | 7.65 |  | < 20% | 0.9 | 1 |  | inactive | inactive | N#CC1=C(NCCC(=O)NCCCCCCNc2cccc3c2C(=O)N(C2CCC(=O)NC2=O)C3=O)c2ccc(Sc3ccc(Br)cc3)c3cccc(c23)C1=O (stereo not given) |  |
